According to ChEMBL document CHEMBL1136558, “Inhibition of mast cell leukotriene release by thiourea derivatives” (Bioorg Med Chem Lett, 2003):

Test system: RBL-2H3
Experiment: Inhibition of IgE receptor/FcERI mediated leukotriene release from rat RBL-2H3 cells
Assay type: functional, cell-based
Method in brief: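 RBL-2H3 rat mast cells were sensitized with monoclonal anti-DNP IgE ([…]) for 1 h at 37 °C, washed to remove unbound IgE, and overlaid with PIPES-buffered saline containing 1 mM CaCl2. Cells were preincubated with compound or vehicle, then challenged with 20 ng/mL DNP-BSA for 30 min at 37 °C and centrifuged at 200g for 10 min at 4 °C. LTC4 was measured in cell-free supernatants and reported as IC50.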

Row | SMILES | IC50
1 | C[C@H](/N=C(\S)Nc1ccccn1)c1cccc2ccccc12 | > 100 µM
2 | C[C@@H](/N=C(\S)Nc1ccccn1)c1cccc2ccccc12 | > 100 µM
3 | Cc1cccc2sc(N/C(S)=N/[C@H](C)c3cccc4ccccc34)nc12 | > 100 µM
4 | Cc1cc(C)nc(N/C(S)=N/[C@H](C)c2cccc3ccccc23)c1 | > 100 µM
5 | C[C@H](/N=C(\S)Nc1nccs1)c1cccc2ccccc12 | > 100 µM
6 | C[C@H](/N=C(\S)Nc1ccc(Br)cn1)c1cccc2ccccc12 | > 100 µM
7 | C[C@H](/N=C(\S)Nc1nc2ccccc2s1)c1cccc2ccccc12 | > 100 µM
8 | Cc1cc(C)nc(N/C(S)=N/[C@@H](C)c2cccc3ccccc23)c1 | > 100 µM
9 | C[C@@H](/N=C(\S)Nc1ccc(Cl)cn1)c1cccc2ccccc12 | > 100 µM
10 | COc1ccc2nc(/N=C(\S)N[C@H](C)c3cccc4ccccc34)sc2c1 | > 100 µM
11 | Cc1ccc(N/C(S)=N/[C@@H](C)c2cccc3ccccc23)nc1 | > 100 µM
12 | C[C@@H](/N=C(\S)Nc1nccs1)c1cccc2ccccc12 | > 100 µM
13 | Cc1cccc2sc(N/C(S)=N/[C@@H](C)c3cccc4ccccc34)nc12 | > 100 µM

The next compounds have a lower IC50 than those just listed; values first:

Row | IC50 | SMILES
14 | 6.8 µM | COc1cc2ncnc(Nc3cc(Br)c(O)c(Br)c3)c2cc1OC
15 | 16.8 µM | Oc1ccc(CC/N=C(\S)Nc2ccc(Br)cn2)cc1
16 | 0.002 µM | CCOC(=O)Cc1csc(/N=C(\S)N[C@@H](C)c2cccc3ccccc23)n1
17 | 83.2 µM | Cc1csc(N/C(S)=N/[C@@H](C)c2cccc3ccccc23)n1
18 | 25.9 µM | Cc1csc(N/C(S)=N/[C@H](C)c2cccc3ccccc23)n1
19 | 1.6 µM | Cc1cccc(N/C(S)=N/[C@@H](C)c2cccc3ccccc23)n1
20 | 18.9 µM | C[C@@H](/N=C(\S)Nc1nc2ccccc2s1)c1cccc2ccccc12
21 | 8.5 µM | Oc1ccc(CC/N=C(\S)Nc2ccccn2)cc1
22 | 0.002 µM | CCOC(=O)Cc1csc(/N=C(\S)N[C@H](C)c2cccc3ccccc23)n1
23 | 12.6 µM | Oc1ccc(CC/N=C(\S)Nc2ccc(Cl)cn2)cc1
24 | 6.1 µM | S=C(NCCc1c[nH]c2ccccc12)Nc1ccc(Br)cn1
25 | 4.9 µM | S=C(NCCc1c[nH]c2ccccc12)Nc1ccc(Cl)cn1
26 | 0.005 µM | Cc1ccc(N/C(S)=N/[C@H](C)c2cccc3ccccc23)nc1
